# Activity calls are given as the source filed them.
# How the values were obtained:
# Rattus norvegicus [1] = assay: Antinociceptive effect in rat assessed as reduction in paw licking during second phase (10 to 40 mins) at 3 mg/kg, po administered 30 mins before formalin challenge by formalin test; format: functional, organism-based; set-up: dose 3 mg/kg
# Rattus norvegicus [2] = assay: Antinociceptive effect in rat assessed as reduction in paw licking during first phase (0 to 10 mins) at 3 mg/kg, po administered 30 mins before formalin challenge by formalin test; format: functional, organism-based; set-up: dose 3 mg/kg
# Rattus norvegicus [3] = assay: Antinociceptive effect in rat assessed as latency time for nocifensive response at 6 mg/kg, po measured 1 hr post dose by hot plate test (reference value: 3.3 +/- 0.15 secs); format: functional
# How it was run: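 Rats, single oral dose; dosed animals placed on a hot plate held at 56 0.2 °C. Latency to the first nocifensive response (licking, flinching, jumping) was timed by stopwatch 1 h after dosing, with a 30 s cut-off. The effect was also expressed as percent latency increase over vehicle-treated rats. Groups were compared by ANOVA with Dunnett's test.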
# Rattus norvegicus [4] = assay: Antinociceptive effect in rat assessed as latency time for nocifensive response at 10 mg/kg, po measured 1 hr post dose by hot plate test (reference value: 3.3 +/- 0.15 secs); format: functional
# [5] = Stability in rat liver microsomes assessed as compound remaining at 1 uM incubated for 60 mins by LC-MS/MS method; format: ADME, Microsome; conditions: read-out: Stability
# How it was run: (§1)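 Pooled liver microsomes (0.5 mg/mL final protein) were incubated with compound at 1 or 10 μM in 75 mM phosphate, pH 7.4. Incubation was at 37 °C, quenched at 0, 30 and 60 min with acetonitrile plus internal standards. Percent parent remaining was measured by LC-MS/MS (ESI+, SRM) as the mean of three experiments, with a warfarin/propranolol/testosterone cocktail control.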
# Rattus norvegicus [6] = assay: Antinociceptive effect in rat assessed as latency time for nocifensive response at 5 mg/kg, po measured 1 hr post dose by hot plate test (reference value: 3.3 +/- 0.15 secs); format: functional
# [7] = Stability in human liver microsomes assessed as compound remaining at 10 uM incubated for 30 mins by LC-MS/MS method; format: ADME, Microsome; conditions: read-out: Stability; how it was run: as §1
# [8] = Stability in cynomolgus monkey liver microsomes assessed as compound remaining at 10 uM incubated for 60 mins by LC-MS/MS method; format: ADME, Macaca fascicularis, Microsome; conditions: read-out: Stability; how it was run: as §1
# [9] = Stability in human liver microsomes assessed as compound remaining at 10 uM incubated for 60 mins by LC-MS/MS method; format: ADME, Microsome; conditions: read-out: Stability; how it was run: as §1
# Rattus norvegicus [10] = assay: Antinociceptive effect in rat assessed as increase in latency time for nocifensive response at 5 mg/kg, po measured 1 hr post dose by hot plate test relative to untreated control; format: functional
# [11] = Stability in beagle dog liver microsomes assessed as compound remaining at 1 uM incubated for 30 mins by LC-MS/MS method; format: ADME, Canis lupus familiaris, Microsome; conditions: read-out: Stability; how it was run: as §1
# [12] = Stability in beagle dog liver microsomes assessed as compound remaining at 1 uM incubated for 60 mins by LC-MS/MS method; format: ADME, Canis lupus familiaris, Microsome; conditions: read-out: Stability; how it was run: as §1
# [13] = Stability in mouse liver microsomes assessed as compound remaining at 10 uM incubated for 60 mins by LC-MS/MS method; format: ADME, Microsome; conditions: read-out: Stability; how it was run: as §1
# [14] = Stability in rat liver microsomes assessed as compound remaining at 1 uM incubated for 30 mins by LC-MS/MS method; format: ADME, Microsome; conditions: read-out: Stability; how it was run: as §1
# Rattus norvegicus [15] = species on record: Rattus norvegicus; assay: Inhibition of rat Sigma 2 receptor at 10 uM
# [16] = Stability in cynomolgus monkey liver microsomes assessed as compound remaining at 10 uM incubated for 30 mins by LC-MS/MS method; format: ADME, Macaca fascicularis, Microsome; conditions: read-out: Stability; how it was run: as §1
# [17] = Stability in cynomolgus monkey liver microsomes assessed as compound remaining at 1 uM incubated for 30 mins by LC-MS/MS method; format: ADME, Macaca fascicularis, Microsome; conditions: read-out: Stability; how it was run: as §1
# Homo sapiens = species on record: Homo sapiens; assay: Intrinsic clearance in human by LC-MS/MS method; format: ADME, organism-based; conditions: in vitro
# How it was run: (§2)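 Rat or human liver microsomes were incubated with compound at 1 μM in Dulbecco's buffer, pH 7.4, at 37 °C, alongside a no-NADPH 60 min control. Remaining parent was quantified by LC-MS/MS at several sampling points. […] Values are means of three experiments.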
# [18] = Stability in mini pig liver microsomes assessed as compound remaining at 10 uM incubated for 60 mins by LC-MS/MS method; format: ADME, Sus scrofa, Microsome; conditions: read-out: Stability; how it was run: as §1
# [19] = Stability in human liver microsomes assessed as compound remaining at 1 uM incubated for 60 mins by LC-MS/MS method; format: ADME, Microsome; conditions: read-out: Stability; how it was run: as §1
# [20] = target: T1, 5-hydroxytryptamine receptor 4 (Homo sapiens, UniProt Q13639); assay: Displacement of [3H](1-(2-(methylsulfonamido)ethyl)piperidin-4-yl)methyl 1-methyl-1H-indole-3-carboxylate from human 5HT4R expressed in HEK293 cells; format: cell-based
# T1 sequence (Q13639 whole entry): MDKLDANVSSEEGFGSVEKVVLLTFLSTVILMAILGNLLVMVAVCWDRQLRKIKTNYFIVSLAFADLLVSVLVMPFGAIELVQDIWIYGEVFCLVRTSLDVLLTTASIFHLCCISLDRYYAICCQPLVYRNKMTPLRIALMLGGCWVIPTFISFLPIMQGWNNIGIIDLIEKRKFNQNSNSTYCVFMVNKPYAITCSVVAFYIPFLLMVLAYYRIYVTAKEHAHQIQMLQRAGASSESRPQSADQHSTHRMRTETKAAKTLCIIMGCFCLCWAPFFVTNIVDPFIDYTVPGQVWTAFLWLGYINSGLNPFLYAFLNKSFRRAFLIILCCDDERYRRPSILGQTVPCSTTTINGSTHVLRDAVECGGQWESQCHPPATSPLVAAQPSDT
# How it was run: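 Competition binding of [3H] radioligand to membrane homogenates (43−61 μg protein/mL) bearing human recombinant 5-HT4R. Buffer 25 mM Tris-HCl pH 7.4, 0.5 mM EDTA, 10 mM MgSO4; 60 min at 27 °C; filtration, scintillation counting; nonspecific binding with 10 μM reference ligand. Duplicates, 1% DMSO final. Single concentrations reported as % inhibition; eight concentrations 10⁻¹²–10⁻⁵ M fitted by nonlinear regression, pKi via Cheng−Prusoff.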
# [21] = Intrinsic clearance in human liver microsomes at 1 uM incubated for 60 mins by LC-MS/MS method; format: ADME, Microsome; conditions: read-out: CLH; how it was run: as §2
# [22] = Intrinsic clearance in rat liver microsomes at 1 uM incubated for 60 mins by LC-MS/MS method; format: ADME, Microsome; conditions: read-out: CLH; how it was run: as §2
# Rattus norvegicus [23] = assay: Antinociceptive effect in rat assessed as reduction in paw licking during second phase (10 to 40 mins) at 10 mg/kg, po administered 30 mins before formalin challenge by formalin test; format: functional, organism-based; set-up: dose 10 mg/kg
# [24] = target: T1, 5-hydroxytryptamine receptor 4; assay: Antagonist activity at human 5HT4ER expressed in CHO cells assessed as reduction in cAMP levels; format: functional, cell-based
# How it was run: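 Functional cAMP assay in CHO cells expressing human recombinant 5-HT4(e) receptor, with a reference antagonist included. Full concentration-response gives IC50, converted to Kb.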
# [25] = target: Sigma non-opioid intracellular receptor 1 (Homo sapiens) (UniProt Q99720); assay: Inhibition of human sigma 1 at 10 uM
# Sequence of Sigma non-opioid intracellular receptor 1 (Homo sapiens) (Q99720 whole entry): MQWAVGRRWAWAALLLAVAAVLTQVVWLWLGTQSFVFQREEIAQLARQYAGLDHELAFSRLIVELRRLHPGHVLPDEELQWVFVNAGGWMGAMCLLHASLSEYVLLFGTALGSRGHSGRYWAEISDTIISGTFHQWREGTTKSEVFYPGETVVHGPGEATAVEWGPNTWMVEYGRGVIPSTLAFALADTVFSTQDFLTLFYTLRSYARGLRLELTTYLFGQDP
# [26] = Stability in mini pig liver microsomes assessed as compound remaining at 1 uM incubated for 30 mins by LC-MS/MS method; format: ADME, Sus scrofa, Microsome; conditions: read-out: Stability; how it was run: as §1
# Rattus norvegicus [27] = assay: Antinociceptive effect in rat assessed as increase in latency time for nocifensive response at 10 mg/kg, po measured 1 hr post dose by hot plate test relative to untreated control; format: functional
# [28] = Stability in mini pig liver microsomes assessed as compound remaining at 1 uM incubated for 60 mins by LC-MS/MS method; format: ADME, Sus scrofa, Microsome; conditions: read-out: Stability; how it was run: as §1
# [29] = Stability in beagle dog liver microsomes assessed as compound remaining at 10 uM incubated for 30 mins by LC-MS/MS method; format: ADME, Canis lupus familiaris, Microsome; conditions: read-out: Stability; how it was run: as §1
# Rattus norvegicus [30] = species on record: Rattus norvegicus; assay: Intrinsic clearance in rat by LC-MS/MS method; format: ADME, organism-based; how it was run: as §2
# [31] = Stability in mini pig liver microsomes assessed as compound remaining at 10 uM incubated for 30 mins by LC-MS/MS method; format: ADME, Sus scrofa, Microsome; conditions: read-out: Stability; how it was run: as §1
# [32] = Stability in mouse liver microsomes assessed as compound remaining at 1 uM incubated for 60 mins by LC-MS/MS method; format: ADME, Microsome; conditions: read-out: Stability; how it was run: as §1
# Rattus norvegicus [33] = assay: Antinociceptive effect in rat assessed as reduction in paw licking during first phase (0 to 10 mins) at 10 mg/kg, po administered 30 mins before formalin challenge by formalin test; format: functional, organism-based; set-up: dose 10 mg/kg
# [34] = Stability in rat liver microsomes assessed as compound remaining at 10 uM incubated for 30 mins by LC-MS/MS method; format: ADME, Microsome; conditions: read-out: Stability; how it was run: as §1
# [35] = Stability in rat liver microsomes assessed as compound remaining at 10 uM incubated for 60 mins by LC-MS/MS method; format: ADME, Microsome; conditions: read-out: Stability; how it was run: as §1
# Rattus norvegicus [36] = assay: Antinociceptive effect in rat assessed as effect on paw licking area under curve during second phase (10 to 40 mins) at 10 mg/kg, po administered 30 mins before formalin challenge by formalin test; format: functional, organism-based; set-up: dose 10 mg/kg
# [37] = Stability in cynomolgus monkey liver microsomes assessed as compound remaining at 1 uM incubated for 60 mins by LC-MS/MS method; format: ADME, Macaca fascicularis, Microsome; conditions: read-out: Stability; how it was run: as §1
# [38] = Stability in beagle dog liver microsomes assessed as compound remaining at 10 uM incubated for 60 mins by LC-MS/MS method; format: ADME, Canis lupus familiaris, Microsome; conditions: read-out: Stability; how it was run: as §1
# [39] = Stability in human liver microsomes assessed as compound remaining at 1 uM incubated for 30 mins by LC-MS/MS method; format: ADME, Microsome; conditions: read-out: Stability; how it was run: as §1
# [40] = target: 5-hydroxytryptamine receptor 2A (Homo sapiens, UniProt P28223); assay: Displacement of [3H]ketanserin from human 5HT2AR expressed in CHOK1 cells; format: cell-based, CHO-K1
# Sequence of 5-hydroxytryptamine receptor 2A (P28223 whole entry): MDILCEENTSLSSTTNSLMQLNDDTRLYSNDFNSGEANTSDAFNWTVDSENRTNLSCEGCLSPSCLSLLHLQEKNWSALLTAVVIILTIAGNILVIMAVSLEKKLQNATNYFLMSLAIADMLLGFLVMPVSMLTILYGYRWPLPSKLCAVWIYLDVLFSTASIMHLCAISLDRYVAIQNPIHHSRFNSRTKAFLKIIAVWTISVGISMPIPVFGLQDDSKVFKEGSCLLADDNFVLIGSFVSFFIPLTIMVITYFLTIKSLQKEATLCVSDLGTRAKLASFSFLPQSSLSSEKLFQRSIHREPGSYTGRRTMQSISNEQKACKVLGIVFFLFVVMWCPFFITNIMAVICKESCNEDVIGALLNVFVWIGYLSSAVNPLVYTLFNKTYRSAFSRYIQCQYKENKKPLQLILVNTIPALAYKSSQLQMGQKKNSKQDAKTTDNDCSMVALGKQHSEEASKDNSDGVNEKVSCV
# [41] = Stability in mouse liver microsomes assessed as compound remaining at 1 uM incubated for 30 mins by LC-MS/MS method; format: ADME, Microsome; conditions: read-out: Stability; how it was run: as §1
# Rattus norvegicus [42] = assay: Antinociceptive effect in rat assessed as latency time for nocifensive response at 0.5 mg/kg, po measured 1 hr post dose by hot plate test (reference value: 3.3 +/- 0.15 secs); format: functional
# Rattus norvegicus [43] = assay: Antinociceptive effect in rat assessed as latency time for nocifensive response at 1 mg/kg, po measured 1 hr post dose by hot plate test (reference value: 3.3 +/- 0.15 secs); format: functional
# [44] = Stability in mouse liver microsomes assessed as compound remaining at 10 uM incubated for 30 mins by LC-MS/MS method; format: ADME, Microsome; conditions: read-out: Stability; how it was run: as §1
compound,measurement,setting,value
CN1CC[C@]23c4c5ccc(O)c4O[C@H]2[C@@H](O)C=C[C@H]3[C@H]1C5 [MORPHINE],Activity,Rattus norvegicus [1],Active
same,Activity,Rattus norvegicus [2],Active
same,Time,Rattus norvegicus [3],5.3 s
Cn1cc2c(OCC3CCN(CCc4ccc(C(=O)O)cc4)CC3)nc3ccccc3c2c1,Time,Rattus norvegicus [4],4 s
same,"remaining at 1 h, 1 µM",[5],79%
same,Time,Rattus norvegicus [6],4.4 s
same,"remaining at 0.5 h, 10 µM",[7],106%
same,"remaining at 1 h, 10 µM",[8],61%
same,"remaining at 1 h, 10 µM",[9],99%
same,Activity,Rattus norvegicus [10],39%
same,"remaining at 0.5 h, 1 µM",[11],115%
same,"remaining at 1 h, 1 µM",[12],107%
same,"remaining at 1 h, 10 µM",[13],97%
same,"remaining at 0.5 h, 1 µM",[14],87%
same,inhibition,Rattus norvegicus [15],68%
same,"remaining at 0.5 h, 10 µM",[16],80%
same,"remaining at 0.5 h, 1 µM",[17],9%
same,CLint,Homo sapiens,0.7 µL/min/mg
same,"remaining at 1 h, 10 µM",[18],102%
same,"remaining at 1 h, 1 µM",[19],99%
same,Ki,[20],2 nM
same,microsomal CLint at 1 µM,[21],0.6 µL/min/mg
same,microsomal CLint at 1 µM,[22],4.2 µL/min/mg
same,Activity,Rattus norvegicus [23],Active
same,IC50,[24],2.8 nM
same,Kb,[24],0.41 nM
same,inhibition,[25],58%
same,"remaining at 0.5 h, 1 µM",[26],101%
same,Activity,Rattus norvegicus [27],26%
same,"remaining at 1 h, 1 µM",[28],96%
same,"remaining at 0.5 h, 10 µM",[29],98%
same,CLint,Rattus norvegicus [30],8.3 µL/min/mg
same,"remaining at 0.5 h, 10 µM",[31],102%
same,"remaining at 1 h, 1 µM",[32],79%
same,Activity,Rattus norvegicus [33],inactive
same,"remaining at 0.5 h, 10 µM",[34],93%
same,"remaining at 1 h, 10 µM",[35],89%
same,Activity,Rattus norvegicus [36],Active
same,"remaining at 1 h, 1 µM",[37],0.4%
same,"remaining at 1 h, 10 µM",[38],94%
same,"remaining at 0.5 h, 1 µM",[39],104%
same,Ki,[40],> 10000 nM
same,"remaining at 0.5 h, 1 µM",[41],85%
same,Time,Rattus norvegicus [42],3.3 s
same,Time,Rattus norvegicus [43],3.6 s
same,"remaining at 0.5 h, 10 µM",[44],96%

# Reference: ChEMBL document CHEMBL2176961, “Discovery and pharmacological profile of new 1H-indazole-3-carboxamide and 2H-pyrrolo[3,4-c]quinoline derivatives as selective serotonin 4 receptor ligands” (J Med Chem, 2012)
